Test results published in ChEMBL document CHEMBL1773054, “Ethionamide boosters: synthesis, biological activity, and structure-activity relationships of a series of 1,2,4-oxadiazole EthR inhibitors” (J Med Chem, 2011).
≈ marks a conversion by molar mass, not a printed value.

What was measured:
[1] = Half life in CD1 mouse liver microsomes by LC-MS-MS analysis; assay type: ADME, Microsome
How it was run: (§1)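 Male CD-1 mouse liver microsomes (0.6 mg protein/mL), compound 1 μM with 1% methanol vehicle, 5 mM MgCl2, 1 mM NADP, 5 mM glucose-6-phosphate, 0.4 U/mL G6PDH, 50 mM potassium phosphate pH 7.4, 37 °C, duplicates.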

[2] = Inhibition of EthR in Mycobacterium tuberculosis H37Rv expressing GFP infected in mouse RAW264.7 cells assessed as concentration required to ethionamide-induced 50% inhibition of bacterial growth after 5 days by microscopic analysis; assay type: cell-based; details: RAW264.7, 120 h
How it was run: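 Raw264.7 macrophages infected with M. tuberculosis H37Rv-GFP (MOI 1:1, 2 h, 37 °C, shaking); extracellular bacilli killed with amikacin 20 μM for 1 h. Cells added to wells holding ethionamide fixed at 0.1 μg/mL plus ten 2-fold dilutions of compound. Incubated 5 days at 37 °C, 5% CO2. Macrophages stained with SYTO 60, then imaged by automated confocal microscopy. Read-out is % infected cells. EC50 is the mean of two experiments.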

[3] = molecular target: HTH-type transcriptional regulator EthR (Mycobacterium tuberculosis, UniProt P9WMC1); assay: Inhibition of Mycobacterium tuberculosis EthR interaction to ethA promoter after 5 mins by surface plasmon resonance assay
Chain of HTH-type transcriptional regulator EthR (P9WMC1 whole entry): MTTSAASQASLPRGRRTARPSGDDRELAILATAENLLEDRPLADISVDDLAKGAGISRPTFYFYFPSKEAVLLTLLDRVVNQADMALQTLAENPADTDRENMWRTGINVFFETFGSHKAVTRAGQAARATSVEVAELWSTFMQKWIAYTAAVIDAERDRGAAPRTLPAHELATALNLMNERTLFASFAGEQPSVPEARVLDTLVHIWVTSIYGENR

[4] = tested on: RAW264.7; assay: Cytotoxicity against mouse RAW264.7 cells at > 30 uM; assay type: cell-based
[5] = Solubility of the compound at pH 7.4 after 24 hrs; assay type: physicochemical; details: buffer
How it was run: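 A 10 mM DMSO solution was diluted into PBS pH 7.4 or methanol and shaken gently 24 h at room temperature. It was then centrifuged and passed through a 0.45 μm filter. Filtrate was diluted in methanol and read by LC-MS-MS. Solubility was taken from the PBS/methanol mass-signal area ratio.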

[6] = tested on: RAW264.7; assay: Inhibition of EthR in Mycobacterium tuberculosis H37Rv expressing GFP infected in mouse RAW264.7 cells assessed as potentiation of ethionamide-induced inhibition of intracellular bacterial growth after 5 days by microscopic analysis; assay type: cell-based
[7] = tested on: Liver; assay: (§2) Intrinsic clearance in CD1 mouse liver microsomes by LC-MS-MS analysis; assay type: ADME, Microsome; details: mouse, microsomes; how it was run: as §1
[8] = as §2; assay type: ADME, Microsome; details: CD1, mouse, liver microsomes; how it was run: as §1

CC(C)NCC(O)COc1cccc2ccccc12 (stereo unspecified) [PROPRANOLOL]
half-life [1]: 13 min

CC(CC(=O)N1CCC(c2nc(-c3cccs3)no2)CC1)C(F)(F)F (stereo unspecified)
EC50 [2]: > 5 µM

O=C(CC(O)C(F)(F)F)N1CCC(c2nc(-c3cccs3)no2)CC1 (stereo unspecified)
EC50 [2]: > 5 µM

O=C(CC1CC1)N1CCC(c2nc(-c3cccs3)no2)CC1
EC50 [2]: 0.2 µM
IC50 [3]: 1.1 µM
Activity [4]: Non-toxic
solubility at 24 h [5]: 0.064 mg/mL (≈ 202 µM)

O=C(Cc1ccc(C(F)(F)F)cc1)N1CCC(c2nc(-c3cccs3)no2)CC1
EC50 [2]: > 5 µM
fold change (FC) [6]: 10

O=C(c1ccccc1)N1CCC(c2nc(-c3cccs3)no2)CC1
EC50 [2]: > 5 µM
fold change (FC) [6]: 10

CCCCC(=O)N1CCC(c2nc(-c3cccs3)no2)CC1
EC50 [2]: 1.1 µM

CC(C)CC(O)C(=O)N1CCC(c2nc(-c3cccs3)no2)CC1 (stereo unspecified)
EC50 [2]: > 5 µM

O=C(O)CCC(=O)N1CCC(c2nc(-c3cccs3)no2)CC1
EC50 [2]: > 5 µM

O=C(CCC(F)(F)F)N1CC[C@@H](c2nc(-c3cccs3)no2)C1
EC50 [2]: 0.4 µM
Activity [4]: Non-toxic
solubility at 24 h [5]: 0.08 mg/mL (≈ 232 µM)
half-life [1]: 298 min

O=C(Cc1ccncc1)N1CCC(c2nc(-c3cccs3)no2)CC1
EC50 [2]: > 5 µM
fold change (FC) [6]: 10

O=C(Cc1cccc(C(F)(F)F)c1)N1CCC(c2nc(-c3cccs3)no2)CC1
EC50 [2]: > 5 µM
fold change (FC) [6]: 10

COc1cccc(CC(=O)N2CCC(c3nc(-c4cccs4)no3)CC2)c1
EC50 [2]: > 5 µM
fold change (FC) [6]: 10

CC(C)(C)CCC(=O)N1CCC(c2nc(-c3cccs3)no2)CC1
EC50 [2]: > 5 µM

O=C(CC1CCCC1)N1CCC(c2nc(-c3cccs3)no2)CC1
EC50 [2]: 0.4 µM
Activity [4]: Toxic

COCC(=O)N1CCC(c2nc(-c3cccs3)no2)CC1
EC50 [2]: > 5 µM

O=C(Cc1cccc(F)c1)N1CCC(c2nc(-c3cccs3)no2)CC1
EC50 [2]: > 5 µM
fold change (FC) [6]: 10

CC(C)CCC(=O)N1CCC(c2nc(-c3cccs3)no2)CC1
EC50 [2]: 0.1 µM
Activity [4]: Toxic

O=C(CCC(F)(F)F)N1CCC[C@@H](c2nc(-c3cccs3)no2)C1
EC50 [2]: > 5 µM

Cc1cccc(CC(=O)N2CCC(c3nc(-c4cccs4)no3)CC2)c1
EC50 [2]: > 5 µM
fold change (FC) [6]: 10

CC(C)C[C@H](N)C(=O)N1CCC(c2nc(-c3cccs3)no2)CC1
EC50 [2]: > 5 µM

O=C(CCC(F)(F)F)N1CCC(c2nc(-c3cccs3)no2)CC1
EC50 [2]: 0.1 µM
Activity [4]: Non-toxic
half-life [1]: 5 min
CL [7]: 213 µL/min/mg

COc1ccccc1CC(=O)N1CCC(c2nc(-c3cccs3)no2)CC1
EC50 [2]: > 5 µM
fold change (FC) [6]: 10

CC(C)[C@H](N)C(=O)N1CCC(c2nc(-c3cccs3)no2)CC1
EC50 [2]: > 5 µM

O=C(CCC(F)(F)F)NCCCc1nc(-c2cccs2)no1
EC50 [2]: > 5 µM

O=C(Cc1ccccc1C(F)(F)F)N1CCC(c2nc(-c3cccs3)no2)CC1
EC50 [2]: > 5 µM
fold change (FC) [6]: 10

O=C(CCC(F)(F)F)N1CC[C@H](c2nc(-c3cccs3)no2)C1
EC50 [2]: 1.6 µM

O=C(Cc1ccc(Cl)cc1)N1CCC(c2nc(-c3cccs3)no2)CC1
EC50 [2]: 2.2 µM
fold change (FC) [6]: 10

Cc1ccccc1CC(=O)N1CCC(c2nc(-c3cccs3)no2)CC1
EC50 [2]: > 5 µM
fold change (FC) [6]: 10

CC(CC(F)(F)F)C(=O)N1CCC(c2nc(-c3cccs3)no2)CC1 (stereo unspecified)
EC50 [2]: > 5 µM

O=C(CC(F)(F)F)N1CCC(c2nc(-c3cccs3)no2)CC1
EC50 [2]: 1.3 µM

CC(=O)N1CCC(c2nc(-c3cccs3)no2)CC1
EC50 [2]: > 5 µM

O=C(Cc1cccs1)N1CCC(c2nc(-c3cccs3)no2)CC1
EC50 [2]: 0.1 µM
IC50 [3]: 0.5 µM
solubility at 24 h [5]: 0.022 mg/mL (≈ 61.2 µM)
half-life [1]: 3 min
microsomal CLint [8]: 412 µL/min/mg

O=S(=O)(CCC(F)(F)F)N1CCC(c2nc(-c3cccs3)no2)CC1
EC50 [2]: > 5 µM

O=C(Cc1cccnc1)N1CCC(c2nc(-c3cccs3)no2)CC1
EC50 [2]: > 5 µM
fold change (FC) [6]: 10

O=C(CCC(F)(F)F)N1CC(c2nc(-c3cccs3)no2)C1
EC50 [2]: > 5 µM

O=C(Cc1ccccn1)N1CCC(c2nc(-c3cccs3)no2)CC1
EC50 [2]: > 5 µM
fold change (FC) [6]: 10

O=C(NCC(F)(F)F)N1CCC(c2nc(-c3cccs3)no2)CC1
EC50 [2]: > 5 µM

CC(C)(C)CC(=O)N1CCC(c2nc(-c3cccs3)no2)CC1
EC50 [2]: > 5 µM

O=C(CCC(F)(C(F)(F)F)C(F)(F)F)N1CCC(c2nc(-c3cccs3)no2)CC1
EC50 [2]: > 5 µM

[N-]=[N+]=NCC(=O)N1CCC(c2nc(-c3cccs3)no2)CC1
EC50 [2]: 1.2 µM

CC(C)CC(=O)N1CCC(c2nc(-c3cccs3)no2)CC1
EC50 [2]: 2.5 µM

O=C(Cc1cccc(Cl)c1)N1CCC(c2nc(-c3cccs3)no2)CC1
EC50 [2]: > 5 µM
fold change (FC) [6]: 10

O=C(CCC(F)(F)F)N1CCC[C@H](c2nc(-c3cccs3)no2)C1
EC50 [2]: > 5 µM

O=C(CCC1CCCCC1)N1CCC(c2nc(-c3cccs3)no2)CC1
EC50 [2]: 1.8 µM

COCCC(=O)N1CCC(c2nc(-c3cccs3)no2)CC1
EC50 [2]: > 5 µM

O=C(Cc1ccc(F)cc1)N1CCC(c2nc(-c3cccs3)no2)CC1
EC50 [2]: 0.8 µM
fold change (FC) [6]: 10

CCCC(=O)N1CCC(c2nc(-c3cccs3)no2)CC1
EC50 [2]: 2.1 µM

O=C(CC1CCCCC1)N1CCC(c2nc(-c3cccs3)no2)CC1
EC50 [2]: 0.3 µM
Activity [4]: Toxic

O=C(Cc1ncc[nH]1)N1CCC(c2nc(-c3cccs3)no2)CC1
EC50 [2]: > 5 µM
fold change (FC) [6]: 10

O=C(Cc1ccccc1F)N1CCC(c2nc(-c3cccs3)no2)CC1
EC50 [2]: > 5 µM
fold change (FC) [6]: 10

O=C(Cc1ccccc1)N1CCC(c2nc(-c3cccs3)no2)CC1
EC50 [2]: 2.1 µM
fold change (FC) [6]: 10
IC50 [3]: 5.6 µM

O=C(CCc1cccs1)N1CCC(c2nc(-c3cccs3)no2)CC1
EC50 [2]: > 5 µM
fold change (FC) [6]: 10

N#CCC(=O)N1CCC(c2nc(-c3cccs3)no2)CC1
EC50 [2]: 1.5 µM
solubility at 24 h [5]: 0.194 mg/mL (≈ 642 µM)
half-life [1]: 91 min
microsomal CLint [8]: 11 µL/min/mg

Cc1ccc(CC(=O)N2CCC(c3nc(-c4cccs4)no3)CC2)cc1
EC50 [2]: > 5 µM
fold change (FC) [6]: 10

O=C(Cc1ccccc1Cl)N1CCC(c2nc(-c3cccs3)no2)CC1
EC50 [2]: > 5 µM
fold change (FC) [6]: 10

CC1CCC(CC(=O)N2CCC(c3nc(-c4cccs4)no3)CC2)CC1 (stereo unspecified)
EC50 [2]: > 5 µM

CCC(=O)N1CCC(c2nc(-c3cccs3)no2)CC1
EC50 [2]: > 5 µM

COc1ccc(CC(=O)N2CCC(c3nc(-c4cccs4)no3)CC2)cc1
EC50 [2]: > 5 µM
fold change (FC) [6]: 10
